Laboratory results from publication PMC6355468 (Journal of Pharmaceutical Analysis, 2018).
Like-named read-outs stand apart in the source and are kept apart here.

Key:
[1] = Rat pharmacokinetic study of DZ2002; type: in vivo, Sprague-Dawley rats
Procedure, shortened: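 Sprague-Dawley rats (230–280 g), four groups of 3 male + 3 female. Single tail-vein bolus of 5 mg/kg (normal saline), or single gavage doses of 5, 10 or 25 mg/kg. Blood (~100 μL) drawn at 0, 5, 15, 30 min and 1, 2, 4, 6, 8, 11, 24 h into heparinized tubes holding 400 μL methanol with 500 nM internal standard, then centrifuged. Parent and acid metabolite measured by LC-MS/MS. Non-compartmental analysis; F from dose-normalized po/iv AUC0–∞, either parent alone or parent plus acid.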

[2] = type: physicochemical, rat
[3] = system: rat blood carboxylesterases; type: in vitro ADME; settings: up to 30 min
Procedure, shortened: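 Fresh rat blood (200 μL) mixed first with 400 μL methanol, then test compound added. Incubated at 23 °C for 0, 2, 5, 10, 15 and 30 min in triplicate, then centrifuged. Supernatants analysed by LC-MS/MS (Synergi Fusion-RP column, water/methanol ammonium formate–formic acid gradient) for the acid metabolite.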

[4] = both, Sprague-Dawley, rat, blood, po
[5] = female, Sprague-Dawley, rat, blood, iv, 5 mg/kg
[6] = female, Sprague-Dawley, rat, blood, po, 5 mg/kg
[7] = female, Sprague-Dawley, rat, blood, po, 10 mg/kg
[8] = female, Sprague-Dawley, rat, blood, po, 25 mg/kg
[9] = male, Sprague-Dawley, rat, blood, iv, 5 mg/kg
[10] = male, Sprague-Dawley, rat, blood, po, 5 mg/kg
[11] = male, Sprague-Dawley, rat, blood, po, 10 mg/kg
[12] = male, Sprague-Dawley, rat, blood, po, 25 mg/kg
[13] = after three cycles of freeze and thaw of −70 °C↔23 °C, 80 nM
[14] = after three cycles of freeze and thaw of −70 °C↔23 °C, 8000 nM
[15] = in rat blood at 23 °C for 4 h, 80 nM
[16] = in rat blood at 23 °C for 4 h, 8000 nM
[17] = in rat blood at −70 °C for 60 days, 80 nM
[18] = in rat blood at −70 °C for 60 days, 8000 nM
[19] = in supernatant of methanol-treated rat blood at 10 °C for 24 h, 80 nM
[20] = in supernatant of methanol-treated rat blood at 10 °C for 24 h, 8000 nM
[21] = rats, intravenous DZ2002 at 5 mg/kg

Nc1ncnc2c1ncn2CCC(O)C(=O)O (stereo not shown) [DZA, 4-(6-amino-9H-purin-9-yl)-2-hydroxybutyric acid]
half-life [1, 4]: 78 to 306 min
AUC(0-inf) [1, 5]: 4.8 ± 0.3 µM·h
AUC(0-t) [1, 5]: 4.71 ± 0.34 µM·h
MRT [1, 5]: 30.6 ± 1.8 min
concentration at 5 min [1, 5]: 15.5 µM
half-life [1, 5]: 73.2 ± 26.4 min
AUC(0-inf) [1, 6]: 4.36 ± 0.701 µM·h
AUC(0-t) [1, 6]: 4.27 ± 0.669 µM·h
Cmax [1, 6]: 6.49 ± 1.04 µM
MRT [1, 6]: 60.6 ± 5.4 min
Tmax [1, 6]: 11.4 ± 6 min
half-life [1, 6]: 124 ± 68.4 min
AUC(0-inf) [1, 7]: 7.81 ± 0.846 µM·h
AUC(0-t) [1, 7]: 7.6 ± 1.03 µM·h
Cmax [1, 7]: 7.23 ± 1.98 µM
MRT [1, 7]: 97.8 ± 44.4 min
Tmax [1, 7]: 16.8 ± 12.6 min
half-life [1, 7]: 233 ± 225 min
AUC(0-inf) [1, 8]: 18.4 µM·h
AUC(0-t) [1, 8]: 17.6 µM·h
Cmax [1, 8]: 19.8 µM
MRT [1, 8]: 177 ± 166 min
Tmax [1, 8]: 11.4 ± 6 min
half-life [1, 8]: 305 ± 218 min
AUC(0-inf) [1, 9]: 5.03 ± 0.212 µM·h
AUC(0-t) [1, 9]: 4.94 ± 0.226 µM·h
MRT [1, 9]: 33.6 ± 16.8 min
concentration at 5 min [1, 9]: 15.3 µM
half-life [1, 9]: 96.6 ± 104 min
AUC(0-inf) [1, 10]: 3.9 ± 0.501 µM·h
AUC(0-t) [1, 10]: 3.77 ± 0.608 µM·h
Cmax [1, 10]: 5.23 ± 2.59 µM
MRT [1, 10]: 74.4 ± 40.8 min
Tmax [1, 10]: 19.8 ± 8.4 min
half-life [1, 10]: 79.8 ± 38.4 min
AUC(0-inf) [1, 11]: 6.81 ± 0.223 µM·h
AUC(0-t) [1, 11]: 6.71 ± 0.267 µM·h
Cmax [1, 11]: 7.03 ± 1.05 µM
MRT [1, 11]: 78.6 ± 11.4 min
Tmax [1, 11]: 19.8 ± 8.4 min
half-life [1, 11]: 87.6 ± 13.8 min
AUC(0-inf) [1, 12]: 18.4 µM·h
AUC(0-t) [1, 12]: 18.1 µM·h
Cmax [1, 12]: 16 µM
MRT [1, 12]: 96 ± 18.6 min
Tmax [1, 12]: 25.2 ± 8.4 min
half-life [1, 12]: 167 ± 82.8 min
Stability, response (%Control) [2, 13]: (98.1) %Control
Stability, response (%Control) [2, 14]: (89.5) %Control
Stability, response (%Control) [2, 15]: (95.2) %Control
Stability, response (%Control) [2, 16]: (97.5) %Control
Stability, response (%Control) [2, 17]: (108) %Control
Stability, response (%Control) [2, 18]: (112) %Control
Stability, response (%Control) [2, 19]: (106) %Control
Stability, response (%Control) [2, 20]: (109) %Control

COC(=O)[C@@H](O)CCn1cnc2c(N)ncnc21 [DZ2002, Methyl (S)-4-(6-amino-9H-purin-9-yl)-2-hydroxybutanoate]
bioavailability [1, 4]: 90 to 159%
half-life [1, 4]: 18 to 54 min
F1 (oral bioavailability, from AUC of DZ2002) ([1]; female rat, oral DZ2002 at 5 mg/kg vs iv 5 mg/kg): 145 ± 27%
F1 (oral bioavailability, from AUC of DZ2002) ([1]; female rat, oral DZ2002 at 10 mg/kg vs iv 5 mg/kg): 90 ± 27%
F1 (oral bioavailability, from AUC of DZ2002) ([1]; female rat, oral DZ2002 at 25 mg/kg vs iv 5 mg/kg): 118 ± 41%
AUC(0-inf) [1, 5]: 0.68 ± 0.396 µM·h
AUC(0-t) [1, 5]: 0.66 ± 0.376 µM·h
MRT [1, 5]: 9 ± 3.6 min
Vd [1, 5]: 4.59 ± 0.96 L/kg
clearance [1, 5]: 590 mL/min/kg
concentration at 5 min [1, 5]: 3.03 ± 1.45 µM
half-life [1, 5]: 9 ± 6.6 min
AUC(0-inf) [1, 6]: 0.985 ± 0.184 µM·h
AUC(0-t) [1, 6]: 0.963 ± 0.182 µM·h
Cmax [1, 6]: 2.72 ± 0.418 µM
MRT [1, 6]: 25.8 ± 6.6 min
Tmax [1, 6]: 4.8 min
half-life [1, 6]: 18.6 ± 7.2 min
AUC(0-inf) [1, 7]: 1.23 ± 0.348 µM·h
AUC(0-t) [1, 7]: 1.18 ± 0.366 µM·h
Cmax [1, 7]: 2.13 ± 0.742 µM
MRT [1, 7]: 44.4 ± 9.6 min
Tmax [1, 7]: 8.4 ± 6 min
half-life [1, 7]: 32.4 ± 10.8 min
AUC(0-inf) [1, 8]: 4.02 ± 1.4 µM·h
AUC(0-t) [1, 8]: 3.95 ± 1.43 µM·h
Cmax [1, 8]: 8.49 ± 2.49 µM
MRT [1, 8]: 40.2 ± 13.8 min
Tmax [1, 8]: 4.8 min
half-life [1, 8]: 42.6 ± 25.2 min
F1 (oral bioavailability, from AUC of DZ2002) ([1]; male rat, oral DZ2002 at 5 mg/kg vs iv 5 mg/kg): 157 ± 18%
F1 (oral bioavailability, from AUC of DZ2002) ([1]; male rat, oral DZ2002 at 10 mg/kg vs iv 5 mg/kg): 146 ± 20%
F1 (oral bioavailability, from AUC of DZ2002) ([1]; male rat, oral DZ2002 at 25 mg/kg vs iv 5 mg/kg): 159 ± 48%
AUC(0-inf) [1, 9]: 0.504 ± 0.146 µM·h
AUC(0-t) [1, 9]: 0.495 ± 0.142 µM·h
MRT [1, 9]: 6.6 ± 1.2 min
Vd [1, 9]: 4.5 ± 1.22 L/kg
clearance [1, 9]: 707 mL/min/kg
concentration at 5 min [1, 9]: 2.46 ± 0.597 µM
half-life [1, 9]: 4.8 ± 0.6 min
AUC(0-inf) [1, 10]: 0.79 ± 0.092 µM·h
AUC(0-t) [1, 10]: 0.729 ± 0.052 µM·h
Cmax [1, 10]: 1.38 ± 0.457 µM
MRT [1, 10]: 40.2 ± 19.2 min
Tmax [1, 10]: 11.4 ± 6 min
half-life [1, 10]: 27 ± 13.8 min
AUC(0-inf) [1, 11]: 1.47 ± 0.199 µM·h
AUC(0-t) [1, 11]: 1.41 ± 0.171 µM·h
Cmax [1, 11]: 2.36 ± 1.1 µM
MRT [1, 11]: 49.8 ± 14.4 min
Tmax [1, 11]: 8.4 ± 6 min
half-life [1, 11]: 40.8 ± 29.4 min
AUC(0-inf) [1, 12]: 4 ± 1.21 µM·h
AUC(0-t) [1, 12]: 3.85 ± 1.15 µM·h
Cmax [1, 12]: 4.02 ± 0.898 µM
MRT [1, 12]: 72 ± 22.2 min
Tmax [1, 12]: 8.4 ± 6 min
half-life [1, 12]: 55.8 ± 16.2 min
Systemic clearance (CLtot,b) exceeding rat cardiac output (17.8 L/h/kg) [1, 21]: around 2 times
Systemic clearance (CLtot,b) exceeding rat hepatic blood flow rate (3.31 L/h/kg) [1, 21]: around 13 times
Stability, response (%Control) [2, 13]: (108) %Control
Stability, response (%Control) [2, 14]: (102) %Control
Stability, response (%Control) [2, 15]: (93.6) %Control
Stability, response (%Control) [2, 16]: (102) %Control
Stability, response (%Control) [2, 17]: (94.6) %Control
Stability, response (%Control) [2, 18]: (92.4) %Control
Stability, response (%Control) [2, 19]: (108) %Control
Stability, response (%Control) [2, 20]: (108) %Control
Formation of DZA in methanol-treated rat blood spiked with DZ2002 ([3]; 400 μL methanol to 50–200 μL rat blood, 23 °C): undetected
Stability of DZ2002 in rat blood ([3]; freshly collected rat blood, 1000 nM, 23 or 37 °C): quickly transformed into its acid metabolite DZA

3-(6-amino-9H-purin-9-yl)-2,2-diethylpropanoic acid [Internal standard, reference compound]
Stability, response (%Control) ([2]; after three cycles of freeze and thaw of −70 °C↔23 °C, 500 nM): (98.4) %Control
Stability, response (%Control) ([2]; in rat blood at 23 °C for 4 h, 500 nM): (108) %Control
Stability, response (%Control) ([2]; in rat blood at −70 °C for 60 days, 500 nM): (104) %Control
Stability, response (%Control) ([2]; in stock solutions at −70 °C for 6 months, internal standard (500 nM)): (97.9) %Control
Stability, response (%Control) ([2]; in supernatant of methanol-treated rat blood at 10 °C for 24 h, 500 nM): (106) %Control
